A short description of assay [1]: Antiproliferative activity against chinese hamster R2(VC) cells assessed as reduction of viable cells after 96 hrs. To be noted: Cricetulus griseus.
A short description of assay [2]: Antiproliferative activity against chinese hamster RT16 cells expressing human FRalpha assessed as reduction of viable cells after 96 hrs in the presence of 200 nM folic acid. The class given is functional, cell-based. Particulars: Cricetulus griseus, RT16, 96 h. A digest of the protocol:
(§1)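 Same 96 h CellTiter-blue proliferation set-up in folate-free RPMI/10% dFBS with 2 nM leucovorin. Run in parallel incubations that included 200 nM folic acid alongside the antifolate, to establish FR-dependent uptake.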

Assay [3] has as its system R2. Description: Antiproliferative activity against chinese hamster R2 cells expressing human PCFT assessed as reduction of viable cells after 96 hrs. The assay is classed as functional, cell-based. To be noted: Cricetulus griseus, R2, 96 h.
Assay [4] in a line: Antiproliferative activity against chinese hamster RT16 cells expressing human FRalpha assessed as reduction of viable cells after 96 hrs. The class given is functional, cell-based. Particulars: Cricetulus griseus, RT16, 96 h.
Assay [5] deals with KB. Description: Antiproliferative activity against human KB cells expressing human RFC, FRalpha and PCFT assessed as reduction of viable cells after 96 hrs in the presence of 200 nM folic acid. The class given is functional, cell-based. In short, it runs like this:
as §1

The subject of assay [6] is IGROV-1. The assay can be described thus: Antiproliferative activity against human IGROV1 cells expressing human RFC, FRalpha and PCFT assessed as reduction of viable cells after 96 hrs in the presence of 200 nM folic acid. Particulars: IGROV-1, 96 h. The assay is classed as functional, cell-based. A digest of the protocol: as §1
Assay [7] is described as follows: Antiproliferative activity against chinese hamster PC43-10 expressing human RFC assessed as reduction of viable cells after 96 hrs. Particulars: Cricetulus griseus, PC43-10, 96 h. The assay is classed as functional.
The test system of assay [8] is IGROV-1. The assay can be described thus: Antiproliferative activity against human IGROV1 cells expressing human RFC, FRalpha and PCFT assessed as reduction of viable cells after 96 hrs. The class given is functional, cell-based. Particulars: IGROV-1, 96 h.
In assay [9] the test system is KB. The assay can be described thus: Antiproliferative activity against human KB cells expressing human RFC, FRalpha and PCFT assessed as reduction of viable cells after 96 hrs. The assay is classed as functional, cell-based.
For assay [10], the system named is R2. The assay can be described thus: Antiproliferative activity against chinese hamster R2 cells assessed as reduction of viable cells after 96 hrs. To be noted: Cricetulus griseus, R2, 96 h.
Assay [11] concerns R2. Description: Inhibition of GARFTase in chinese hamster R2 cells expressing human PCFT assessed as incorporation of [14C]glycine into [14C]formyl GAR in the presence of 4 uM azaserine. Particulars: Cricetulus griseus. The class given is cell-based.
Assay [12] addresses T1, Reduced folate transporter (Homo sapiens) (UniProt P41440).
T1 sequence (whole entry): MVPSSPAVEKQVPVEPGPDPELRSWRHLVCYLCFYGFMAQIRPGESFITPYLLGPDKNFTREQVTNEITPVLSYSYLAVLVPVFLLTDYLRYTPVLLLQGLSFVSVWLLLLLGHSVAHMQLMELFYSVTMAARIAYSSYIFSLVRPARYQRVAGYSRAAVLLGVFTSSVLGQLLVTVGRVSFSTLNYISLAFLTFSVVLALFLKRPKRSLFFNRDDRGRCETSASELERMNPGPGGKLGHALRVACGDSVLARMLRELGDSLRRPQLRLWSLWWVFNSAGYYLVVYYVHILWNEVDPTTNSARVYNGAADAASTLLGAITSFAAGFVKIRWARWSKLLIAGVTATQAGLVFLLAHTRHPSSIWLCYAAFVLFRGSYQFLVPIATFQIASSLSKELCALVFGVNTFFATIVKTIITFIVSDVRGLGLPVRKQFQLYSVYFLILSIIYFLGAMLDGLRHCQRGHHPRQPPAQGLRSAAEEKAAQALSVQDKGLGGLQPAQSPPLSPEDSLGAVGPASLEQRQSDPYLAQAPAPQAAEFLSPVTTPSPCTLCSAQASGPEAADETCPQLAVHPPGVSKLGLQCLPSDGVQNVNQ
Description: Inhibition of human RFC-mediated [3H]MTX uptake in chinese hamster PC43-10 cells at 10 uM after 2 mins relative to control. The assay is classed as cell-based. A digest of the protocol:
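PC43-10 (hRFC) cells were suspended in Hank's balanced salts. […] Results were expressed per mg protein, and percent inhibition was taken versus control uptake.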

Assay [13] relates to R2. Description: Decrease in intracellular ATP concentration in chinese hamster R2 cells expressing human PCFT at 1 uM after 24 hrs by HPLC relative to control at pH 6.8. The class given is functional, Cricetulus griseus. Further details: scale not given: the % may be the effect or the level left. In short, it runs like this: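 R2/hPCFT4 CHO cells seeded in folate-free RPMI 1640 with 10% dialysed FBS and 25 nM leucovorin (pH 7.2). After 24 h, switched to the same medium buffered to pH 6.8 with 25 mM PIPES/25 mM HEPES. Drug at 1 µM, or vehicle (0.5% DMSO or H2O), for 24 h. Nucleotides extracted; ATP quantified by HPLC against vehicle control.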

The target of assay [14] is T2, Proton-coupled folate transporter (Homo sapiens) (UniProt Q96NT5).
T2 sequence (whole entry): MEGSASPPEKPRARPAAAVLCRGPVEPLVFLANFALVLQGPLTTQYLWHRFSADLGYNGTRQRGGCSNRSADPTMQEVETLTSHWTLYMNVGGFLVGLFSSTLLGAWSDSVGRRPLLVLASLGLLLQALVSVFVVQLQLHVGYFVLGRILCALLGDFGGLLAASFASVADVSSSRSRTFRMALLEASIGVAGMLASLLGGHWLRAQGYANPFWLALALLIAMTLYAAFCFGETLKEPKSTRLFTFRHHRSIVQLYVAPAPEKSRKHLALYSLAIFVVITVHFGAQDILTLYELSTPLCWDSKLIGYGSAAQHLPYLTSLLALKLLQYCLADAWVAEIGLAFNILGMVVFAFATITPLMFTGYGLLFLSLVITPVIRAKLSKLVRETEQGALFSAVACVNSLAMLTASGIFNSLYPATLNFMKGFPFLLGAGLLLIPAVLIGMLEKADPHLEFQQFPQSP
The assay can be described thus: Inhibition of human PCFT-mediated [3H]MTX uptake ectopically expressed in chinese hamster R2 cells at 10 uM at pH 5.5 to 7.2. The class given is cell-based.

Assay [15] concerns the target T2, Proton-coupled folate transporter (Homo sapiens). Description: Inhibition of human PCFT-mediated [3H]MTX uptake expressed in chinese hamster R2 cells at pH 5.5 by dixon plot analysis relative to PMX. Particulars: concentration not given here. The class given is cell-based.
Assay [16] concerns IGROV-1. Description: Antitumor activity against human IGROV1 cells expressing human RFC, FRalpha and PCFT xenografted in SCID mouse assessed as log cell kill at 180 mg/kg, iv administered on days 3, 7, 11, 15, and 19 postimplantation. The class given is functional. A digest of the protocol: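 Female ICR SCID mice, 10 weeks old, on a folate-deficient diet from 24 days before implant. Bilateral subcutaneous IGROV1 tumour fragments (30–60 mg, by trocar); mice pooled, then randomised. IV dosing on days 3, 7, 11, 15 and 19. Mice weighed daily; tumours measured by caliper 2–3 times weekly; mice sacrificed at 1500 mg tumour burden. Weight-loss nadir and recovery recorded.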
On the technique in general: In xenograft studies the graft and the host belong to different species.

Assay [17] concerns the target T2, Proton-coupled folate transporter (Homo sapiens). The assay can be described thus: Induction of current in human PCFT expressed in xenopus oocyte at 5 uM at holding potential -90 mV by voltage clamp assay.
For assay [18] the target is unchanged. Description: Inhibition of human PCFT-mediated [3H]MTX uptake expressed in chinese hamster R2 cells at pH 6.8 […] relative to PMX. To be noted: concentration not given here. The assay is classed as cell-based.
Assay [19] in a line: Antiproliferative activity against chinese hamster D4 cells expressing human FRbeta assessed as reduction of viable cells after 96 hrs in the presence of 200 nM folic acid. The assay is classed as functional, cell-based. To be noted: Cricetulus griseus, D4, 96 h. In short, it runs like this: as §1
The subject of assay [20] is R2. Description: Antiproliferative activity against chinese hamster R2 cells expressing human PCFT assessed as growth inhibition at <50 nM in the presence of 10 uM thymidine. The assay is classed as functional, cell-based. Particulars: Cricetulus griseus. In short, it runs like this: (§2)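 R2/hPCFT4 cells were grown in folate-free RPMI with 25 nM leucovorin and 10% dFBS and exposed to antifolate for up to 96 h. Rescue co-incubations used thymidine (10 µM), adenosine (60 µM) and AICA (320 µM), alone or combined. Viability was read by CellTiter-blue.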

Assay [21] relates to R2. Description: Antiproliferative activity against chinese hamster R2 cells expressing human PCFT assessed as growth inhibition in the presence of 10 uM thymidine and 320 uM AICA. The assay is classed as functional, cell-based. To be noted: Cricetulus griseus. A digest of the protocol: as §2
Assay [22] concerns R2. The assay can be described thus: Antiproliferative activity against chinese hamster R2 cells expressing human PCFT assessed as growth inhibition in the presence of 60 uM adenosine and 10 uM thymidine. The assay is classed as functional, cell-based. To be noted: Cricetulus griseus. A digest of the protocol: as §2
Assay [23] relates to R2. The assay can be described thus: Antiproliferative activity against chinese hamster R2 cells expressing human PCFT assessed as growth inhibition in the presence of 60 uM adenosine. The assay is classed as functional, cell-based. To be noted: Cricetulus griseus. A digest of the protocol:
as §2

The target in assay [24] is Folate receptor alpha (Homo sapiens) (UniProt P15328). The assay can be described thus: Displacement of [3H]-folic acid from human FRaplha expressed in chinese hamster RT16 cells after 15 mins. The assay is classed as cell-based. (In general: In a radioligand displacement assay an active substance lowers the binding of a labelled ligand.)
In assay [25] the target is Folate receptor beta (Homo sapiens) (UniProt P14207). The assay can be described thus: Displacement of [3H]-folic acid from human FRbeta expressed in chinese hamster D4 cells after 15 mins. The assay is classed as cell-based.
Assay [26] in a line: Antiproliferative activity against chinese hamster D4 cells expressing human FRbeta assessed as reduction of viable cells after 96 hrs. The class given is functional, cell-based. Particulars: Cricetulus griseus, D4, 96 h.

The source made the active and inactive calls. The calls are words filed in the database; no cut-off is given here. Where only a bound is given, the exact number is not on record here.

Consider nine compounds from ChEMBL document CHEMBL1833876 (J Med Chem, 2011).

Chain of Folate receptor alpha (Homo sapiens) (P15328 25-234 limits assumed): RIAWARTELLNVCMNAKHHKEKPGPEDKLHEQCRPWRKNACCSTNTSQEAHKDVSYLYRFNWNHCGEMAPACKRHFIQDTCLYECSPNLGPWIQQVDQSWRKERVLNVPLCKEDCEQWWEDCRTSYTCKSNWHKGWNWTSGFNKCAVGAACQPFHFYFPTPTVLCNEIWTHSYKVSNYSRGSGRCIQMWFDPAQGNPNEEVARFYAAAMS
Chain of Folate receptor beta (Homo sapiens) (P14207 17-230 limits assumed): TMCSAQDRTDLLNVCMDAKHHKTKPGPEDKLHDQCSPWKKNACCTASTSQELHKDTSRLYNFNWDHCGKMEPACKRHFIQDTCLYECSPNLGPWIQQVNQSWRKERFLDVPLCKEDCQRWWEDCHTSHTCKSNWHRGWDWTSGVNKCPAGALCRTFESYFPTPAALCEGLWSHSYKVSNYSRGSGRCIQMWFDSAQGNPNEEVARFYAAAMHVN

One may read the IC50 as the point on the concentration scale where inhibition reaches its midpoint. For `CN(Cc1cnc2nc(N)nc(N)c2n1)c1ccc(C(=O)N[C@@H](CCC(=O)O)C(=O)O)cc1` [METHOTREXATE], the IC50 in assay [1] was above 1000 nM.

In the case of `Nc1nc2[nH]c(Cc3ccc(C(=O)N[C@@H](CCC(=O)O)C(=O)O)s3)cc2c(=O)[nH]1`, the IC50 is above 1000 nM in assay [2]; above 1000 nM in [1]; 291 nM in [3]; 122 nM in assay [4]; above 1000 nM in assay [5]; above 1000 nM in [6]. Moreover, the half-maximal inhibitory concentration (IC50) was above 1000 nM in [7], above 1000 nM in assay [8], 41.9 nM in assay [9] and above 1000 nM in [10].

Broadly, the inhibition is how much of the control response was suppressed. As for `Nc1nc2c(c(=O)[nH]1)C[C@@H](CCc1ccc(C(=O)N[C@@H](CCC(=O)O)C(=O)O)cc1)CN2` [LOMETREXOL], the values for the IC50 in assay [2], in assay [1] and in assay [3] were above 188 nM, above 1000 nM and 38 nM, respectively. For the same compound, the inhibition result in assay [11] and in [12] was “Active” throughout. The compound also had an Activity in assay [13] of 76%.

Turning to `Nc1nc(=O)c2c([nH]1)NCC(CNc1ccc(C(=O)N[C@@H](CCC(=O)O)C(=O)O)cc1)N2C=O` (mixture of isomers), in assay [12], the inhibition entry was “Active”.

With `Nc1nc2[nH]c(CCCCc3ccc(C(=O)N[C@@H](CCC(=O)O)C(=O)O)s3)cc2c(=O)[nH]1`, the inhibition result in [14] and in [12] was “Active” each time. Besides, the IC50 in assay [2], in assay [1], in [5], in [6], in assay [7] and in assay [19] was above 1000 nM throughout. For the same compound, in [10], the concentration for half-maximal inhibition (IC50) is above 1000 nM. Also, the inhibition amounted to 35% in [15] and 18% in assay [18]. Moreover, the LCK in assay [16] was determined as 2.3. In addition, in assay [17], the result was Active. Moreover, the Activity in assay [13] is reported as 90%.

Take `Nc1nc2[nH]cc(CCc3ccc(C(=O)N[C@@H](CCC(=O)O)C(=O)O)cc3)c2c(=O)[nH]1` [PEMETREXED]: the inhibition entry in [11] and in assay [12] was “Active” throughout. For the same compound, the outcome in assay [20] and in assay [22] was inactive. The result in [21] and in [23] was Active. In addition, in assay [13], the Activity was 17%.

As for `Nc1nc(N)c2nc(CNc3ccc(C(=O)N[C@@H](CCCNC(=O)c4ccccc4C(=O)O)C(=O)O)cc3)cnc2n1` [TALOTREXIN], the inhibition result in assay [14] was “inactive”. For the same compound, the IC50 in [1], in assay [3] and in assay [10] was above 1000 nM in each case. In assay [12], the inhibition result is “Active”.

Consider `Cc1nc(=O)c2cc(CN(C)c3ccc(C(=O)N[C@@H](CCC(=O)O)C(=O)O)s3)ccc2[nH]1` [RALTITREXED], for which the inhibition entry in assay [12] was “Active”.

For the compound `Nc1nc2[nH]c(CCc3ccc(C(=O)N[C@@H](CCC(=O)O)C(=O)O)s3)cc2c(=O)[nH]1`, the IC50 was above 1000 nM in assay [2]; above 1000 nM in assay [1]; 135 nM in assay [3]; 38.9 nM in assay [4]; above 1000 nM in assay [5]; 6.58 nM in assay [26]. The concentration for half-maximal inhibition (IC50) in assay [6] was above 1000 nM; in assay [7], above 1000 nM; in [8], 123 nM; in [9], 3.22 nM; in assay [19], above 1000 nM; in assay [10] it was above 1000 nM. In addition, the inhibition result in [24] and in [25] was “inactive” each time. In addition, in [12], the inhibition entry was “Active”.
